These results are taken from PMC3483416 (Archives of biochemistry and biophysics, 2012).

Like-named read-outs stand apart in the source and are kept apart here. No end group written: not given here.

Experiment [1] deals with full-length human BclXL (Homo sapiens, UniProt Q07817). The experiment can be described thus: ITC: binding of Bid_BH3 peptide to full-length BclXL at varying pH. To be noted: for TΔS / ΔH / ΔG: 25 °C, ± SD, n at least 3; for TΔS: TΔS=ΔH-ΔG; for ΔG: ΔG=RTlnKd. The essentials: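 20-mer BH3 peptide (human Bid residues 81–100, gravimetric concentration) at 0.5–1 mM, titrated in 25 × 10 μl injections into 50 μM full-length human BclXL at 25 °C. Buffers 50 mM acetate pH 4, phosphate pH 6, Tris pH 8 or CAPS pH 10, each with 100 mM NaCl, 1 mM EDTA and 5 mM β-mercaptoethanol. Dilution heats subtracted. Kd and ΔH from a one-site fit; TΔS = ΔH − ΔG. Proton coupling assessed from buffer ionization-enthalpy dependence. ≥3 repeats.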

For experiment [2], the target named is T1, Full-length human BclXL (residues 1-233) (human, UniProt Q07817-1 1-233). Kind of experiment: ITC.
The target of experiment [3] is T1, Full-length human BclXL (residues 1-233). The experiment can be described thus: ITC. The source holds these as a separate data set.
Experiment [4] has the same target. The experiment can be described thus: ITC. This is another data set of the same source.
The target is the same in experiment [5]. The experiment can be described thus: ITC. This is another data set of the same source.

T1 sequence (Q07817 whole entry, the tested form may be a part): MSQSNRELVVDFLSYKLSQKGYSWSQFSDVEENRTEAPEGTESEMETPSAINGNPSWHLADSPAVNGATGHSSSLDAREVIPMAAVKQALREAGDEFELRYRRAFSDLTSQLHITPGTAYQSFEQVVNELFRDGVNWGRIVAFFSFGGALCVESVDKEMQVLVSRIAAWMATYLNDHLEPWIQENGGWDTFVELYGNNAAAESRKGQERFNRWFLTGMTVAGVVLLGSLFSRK
Sequence of full-length human BclXL (Q07817 whole entry, the tested form may be a part): as above

As for DIIRNIARHLAQVGDSMDRS [Bid_BH3 peptide], the TΔS is -2.15 ± 0.03 kcal/mol in experiment [1] (pH 4, acetate); -5.48 ± 0.15 kcal/mol in experiment [1] (pH 6, phosphate); -11.58 ± 0.29 kcal/mol in experiment [1] (pH 8, Tris); -10.13 ± 0.31 kcal/mol in experiment [1] (pH 10, CAPS). For the same molecule, the ΔH in experiment [1] (pH 4, acetate) was -9.09 ± 0.20 kcal/mol; in experiment [1] (pH 6, phosphate), -13.66 ± 0.32 kcal/mol; in experiment [1] (pH 8, Tris) it was -18.39 ± 0.53 kcal/mol; in experiment [1] (pH 10, CAPS), -16.54 ± 0.47 kcal/mol. For the same molecule, the ΔG is -6.94 ± 0.08 kcal/mol in experiment [1] (pH 4, acetate); -8.17 ± 0.09 kcal/mol in experiment [1] (pH 6, phosphate); -6.80 ± 0.04 kcal/mol in experiment [1] (pH 8, Tris); -6.40 ± 0.02 kcal/mol in experiment [1] (pH 10, CAPS). For the same molecule, the “optimum pH of ligand binding” value in experiment [1] (pH 4-10) is “optimally occurs at pH 6”.
DIIRNIARHLAQVGDSMDRS [Bid_BH3 peptide (20-mer spanning residues 81-100, the BH3 domain within human Bid)]: the Kd in experiment [2] stood at 10.4 µM; in experiment [3], 20.5 µM; in experiment [4] it was 1.03 µM; in experiment [5], 8.3 µM. Moreover, the dH in experiment [2] was -18.4 kcal/mol; in experiment [3] it was -16.5 kcal/mol; in experiment [4] it was -13.7 kcal/mol; in experiment [5], -9.09 kcal/mol.
